Experiments:
Adrenergic receptor beta = Adrenergic receptor beta (Rattus norvegicus, UniProt P18090+P10608+P26255); assay: The compound was evaluated for the inhibition of [125I]cyanopindolol binding to beta adrenergic receptor in rat reticulocyte membrane.; format: cell membranes
Rattus norvegicus [1] = organism: Rattus norvegicus; assay: The compound was evaluated for its ability to stimulate adenylate cyclase activity; format: functional
Outline: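 Rat reticulocyte membranes (0.01–0.05 mg protein) incubated 10 min at 32 °C in 50 mM Tris-HCl pH 7.4 with 1.6 mM ATP, 5 mM MgCl2, 1 mM EGTA, 10 mM theophylline, 0.01% BSA, creatine phosphokinase/phosphocreatine, 0.5 mM GTP and varying ligand concentrations. Stopped by boiling with EDTA buffer; cAMP measured by competitive protein binding. Basal and GTP activity subtracted; EC50 from dose-effect analysis.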

Rattus norvegicus [2] = organism: Rattus norvegicus; assay: The compound was evaluated for the intrinsic activity compared to (-)-isoproterenol.; format: functional

Row | SMILES | IC50 (Adrenergic receptor beta) | EC50 (Rattus norvegicus [1]) | IA (Rattus norvegicus [2])
1 | CC(C)(Cc1ccc(NC(=O)CBr)cc1)NCC(O)c1ccc(O)c2nc(O)ccc12 (centres undefined) | 5.3 nM | 8.5 nM | 1.2
2 | CC(C)(Cc1ccccc1)NCC(O)c1ccc(O)c2nc(O)ccc12 (centres undefined) | 3.1 nM | 6.9 nM | 1
3 | CC(C)(Cc1ccc(N)cc1)NCC(O)c1ccc(O)c2nc(O)ccc12 (centres undefined) | 22 nM | 14.2 nM | 1
4 | CC(C)(Cc1ccc(I)cc1)NCC(O)c1ccc(O)c2nc(O)ccc12 (centres undefined) | 7.6 nM | 5.6 nM | 1.3
5 | CC(C)NCC(O)c1ccc(O)c(O)c1 (single isomer, unassigned; (-)) [ISOPROTERENOL] | – | 226 nM | 1
